Assay outcomes as filed in PubChem BioAssay.
MrgX1 agonist = activates human MrgX1 receptor signaling; Q96LB2; MrgX1-HEK293 cells, Fluo-4 calcium fluorescence, agonist mode; hits give high values; B-score at 10 µM; 0.44% of 310,000 active;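 active = calcium response B-score plate-corrected fluorescence ratio at least 3 library SD, with starting fluorescence B-score inside 5 SD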
Target sequence (Q96LB2 whole entry, looked up): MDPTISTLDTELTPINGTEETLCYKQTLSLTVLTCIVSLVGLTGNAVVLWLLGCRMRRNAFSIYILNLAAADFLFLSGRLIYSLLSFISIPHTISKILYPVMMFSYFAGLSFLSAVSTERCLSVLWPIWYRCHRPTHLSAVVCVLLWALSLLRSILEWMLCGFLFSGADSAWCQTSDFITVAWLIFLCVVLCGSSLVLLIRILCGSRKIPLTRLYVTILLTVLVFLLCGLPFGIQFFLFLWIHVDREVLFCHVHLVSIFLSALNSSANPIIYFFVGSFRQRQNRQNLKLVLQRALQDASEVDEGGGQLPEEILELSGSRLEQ
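System – MrgX1-expressing HEK293 cells · Incubation – cells plated overnight, dye loaded 0.5 h 37 °C, 0.5 h room temperature · Technique – kinetic Fluo-4 NW fluorescence of intracellular calcium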
RGS4 act = RGS4 potentiation or activation; HEK293 M3R/inducible RGS4, carbachol calcium flux Fluo4; hits give low values; B-score at 10 µM; 0.92% of 310,000 active; AID 463111;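 active = B-score of the integrated calcium signal more than 4 SD below the library mean, with starting fluorescence not abnormally high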;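 note: negative B-score means reduced calcium response which marks RGS4 activation or potentiation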
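test system = M3R-expressing HEK293 line, RGS4 induced by doxycycline | probe or stimulus = carbachol at ECmax as muscarinic agonist stimulus | timing = dye loading 30 min 37 °C, buffer rest 30 min RT | signal = calcium dye Fluo4 fluorescence | evaluation = B score from integrated fluorescence ratio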
RGS4 inh = inhibitors of human RGS4; 0.45% of 310,000 active; HEK293 M3R/RGS4 inducible, Fluo-4 calcium flux; hits give high values; triggered by carbachol at its EC20; B-score at 10 µM; AID 463165; P49798;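 active = B-score, a plate-corrected calcium signal, over three deviations above library mean, with baseline fluorescence within five deviations of library mean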;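 note: RGS4 expression induced by doxycycline in cells with stable M3 receptor; B-score is computed from the integrated fluorescence ratio over baseline after carbachol; higher B-score means a larger calcium signal and so more RGS4 inhibition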
Target sequence (P49798 whole entry, looked up): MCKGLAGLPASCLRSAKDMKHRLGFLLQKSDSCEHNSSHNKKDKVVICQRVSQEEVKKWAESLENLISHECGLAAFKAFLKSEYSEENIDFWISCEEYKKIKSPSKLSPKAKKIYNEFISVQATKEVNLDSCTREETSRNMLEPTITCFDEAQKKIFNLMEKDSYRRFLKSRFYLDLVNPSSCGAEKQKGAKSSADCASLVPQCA
MrgX1 PAM = allosterically activates human MrgX1 receptor signaling; MrgX1-HEK293, Fluo-4 calcium flux, FDSS; hits give high values; B-score at 10 µM; 0.63% of 310,000 active; AID 588675;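 active = plate-corrected calcium response at least 3 library SD above typical, normal starting fluorescence, not activating the receptor alone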;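 note: compound read alongside a low EC10 to EC30 dose of BAM8-22 agonist; peak minus trough fluorescence over baseline measured at the second addition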
MrgX1 antag = blocks BAM8-22 activation of human MrgX1 receptor | 1.3% of 310,000 active | AID 588676 | Q96LB2 | MRGX1-HEK293 calcium flux, Fluo-4, BAM8-22 antagonism; hits give low values | B-score at 10 µM;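 active = calcium-response B-score plate-corrected more than 3 library SD below zero, starting fluorescence within 5 deviations, no agonist response on first addition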;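 note: peak minus trough fluorescence over baseline after final BAM8-22 challenge near maximal dose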
A number is an active result; - = inactive; . = no result shown. Shown are actives, neighbours in structure and some others; about 3.5% of the full set was active somewhere.

SMILES	MrgX1 agonist	RGS4 act	RGS4 inh	MrgX1 PAM	MrgX1 antag
O=[N+]([O-])c1ccc(NC(=S)NCc2ccc(F)cc2)cc1	27.1	-	-	-	-
COc1ccc(N(CC(=O)NCc2ccccc2OC)S(=O)(=O)c2c(C)nn(C)c2C)cc1	-	-	-	-	-6.3
Cc1ccc(NS(=O)(=O)c2ccc(C(=O)N3CCCC(C(F)(F)F)C3)cc2)cc1 (configuration not stated)	-	-	-	-	-
O=C(OCn1ncc(Cl)c(Cl)c1=O)c1ccc(F)cc1	-	-	-	-	-
Cc1sc2ncn(CC(=O)N3CCOCC3)c(=O)c2c1-c1ccccc1	-	-	-	-	-
CCC1(c2ccccc2)NC(=O)N(CC(=O)Nc2ccc(S(N)(=O)=O)cc2)C1=O (configuration not stated)	-	-	-	-	-
CC(C)(C)n1nnnc1C(c1cccnc1)N1CCN(c2cccc(C(F)(F)F)c2)CC1 (configuration not stated)	-	-	-	-	-
CC1=NN(c2ccccc2)C(=O)C1C(=O)c1ccc(Cl)cc1 (configuration not stated)	32	-	-	-	-
CCc1ccc(CNC(=O)C2CCCN(c3nn4c(=O)cc(C)nc4s3)C2)cc1 (configuration not stated)	-	-	-	-	-
CCCCCCOc1ccc(/C(N)=N/O)cc1	-	-	-	-	-
CC1=CSC2=NC(=O)/C(=C\c3cccn3-c3ccccc3)C(=N)N12	-	-	-	8.8	-
O=C(COC(=O)c1cc(Br)ccc1O)Nc1cc(S(=O)(=O)N2CCCC2)ccc1Cl	.	-	-	.	.
N#Cc1c(-c2ccccc2)cc(C2CC2)nc1N	-	-	-	-	-
CCN(CC)CCNC(=O)c1ccc(NC(=O)/C=C/c2ccc3ccccc3n2)cc1	-	-	-	-	-8.5
O=[N+]([O-])c1cccc(S(=O)(=O)N/N=C\c2ccc3c(c2)OCO3)c1	-	-	-	13	-
O=C(Nc1ccc([N+](=O)[O-])cc1)Nc1ccc(Cl)cc1F	-	-	-	-	-4.9
Cc1ccc(N)c(C(O)(C(F)(F)F)C(F)(F)F)c1	-	-	-	-	-
CCCSc1nnc(NC(=O)c2sc3nc(-c4cccs4)ccc3c2N)s1	38	-	-	-	-
C[C@@H](NC(=O)/C(C#N)=C/c1ccc(O)c(O)c1)c1ccccc1	-	.	.	-	-
Nc1nc(N2CCCCC2)nc2ccccc12	-	-7.2	-	-	-
O=C(Nc1ccc(-c2nc3ccccc3o2)cc1)c1ccc(N2CCOCC2)c([N+](=O)[O-])c1	-	-	-	-	-6.54
O=C1CN(C(=O)COc2ccc(F)cc2Br)c2ccccc2N1	-	-	-	-	-
Nc1c(C(=O)Nc2ccccc2F)sc2nc(-c3cccnc3)ccc12	-	-	-	-	-
O=C1CCCCCCC1Sc1ccccc1[N+](=O)[O-] (configuration not stated)	-	-	-	14.6	-
COc1c(O)c(=O)n2c3ccccc3c3ccnc1c32	-	-	-	37.4	-
SMILES	MrgX1 agonist	RGS4 act	RGS4 inh	MrgX1 PAM	MrgX1 antag
COc1cccc(NC(=S)N2CCC(NC(=O)c3ccco3)CC2)c1	-	-	-	-	-
CN(CCCNC(=O)c1cc2c(Cl)nc3ccccc3c2s1)Cc1ccccc1	-	-	-	-	-
O=C1C2C3C=CC(C3)C2C(=O)N1/N=C/c1cn(Cc2ccc(F)cc2)c2ccccc12 (configuration not stated)	-	-8.01	-	-	-
N#C/C(=C/c1ccc(N2CCCCCC2)o1)c1cccc(F)c1	-	-	-	-	-
Cc1ccc2c(C(=O)CN3CCOCC3)c(C)[nH]c2c1	-	-	-	-	-
COc1cc(/C(C)=C/c2ccccc2)c2c(c1)oc1ccccc12	-	-	-	9	-
CCN(CC)CCNC(=O)CCc1c(C)nc2c(c(C)nn2-c2ccc(C)c(C)c2)c1C	-	-7	-	-	-
CC(C)n1nc(C(=O)Nc2ccccc2N2CCOCC2)c2ccccc2c1=O	-	-	-	-	-
O=C(NCC(c1ccco1)N1CCCC1)c1ccccc1Sc1ccc(C(F)(F)F)cc1[N+](=O)[O-] (configuration not stated)	-	-9	-	-	-
CCCCCCc1cc2cc(-c3nnc(-c4cc(OC)c(OC)c(OC)c4)o3)c(=O)oc2cc1O	79.9	-	-	-	-
COC(=O)c1ccc2c(c1)C(=O)/C(=C/c1ccc(O)cc1)O2	-	-	-	-	-5.3
CC1N(C)c2cccc3cccc(c23)N1C	33	-	-	-	-
CC1CCCN(Cc2ccc(OCc3ccccc3)cc2)C1 (configuration not stated)	-	-7.59	-	-	-
CCCS(=O)(=O)N1CCN(S(=O)(=O)c2ccccc2)CC1	-	-	-	-	-
C#CCOCCOCCOCCNc1nc(N2CCN(C(=O)CCCCCCCCCCNC(=O)[C@H]([C@@H](C)CC)n3cc(CCCCN=C(N)N)nn3)CC2)nc(N2CCN(C(=O)CCCCCCCCCCNC(=O)[C@H]([C@@H](C)CC)n3cc(CCCCN=C(N)N)nn3)CC2)n1	38.5	.	.	-	-
COc1ccc(CCNC(=O)Nc2ccccc2[N+](=O)[O-])cc1	-	-	-	-	-
C=CCNC(=O)c1onc(CSc2ccccn2)c1C(=O)NCC=C	-	-	-	-	-
Cc1nc2ccccn2c1C(=O)N/N=C/c1ccc([N+](=O)[O-])o1	-	-	-	-	-6
CCC(CC)NC(=O)c1cccc(Oc2ccccc2)c1	-	-	-	-	-
Cc1nc(C)c(-c2csc(Nc3cccc(O)c3)n2)s1	-	-	-	-	-
CCOc1ccc2[nH]c(=O)c(CN(Cc3nnnn3Cc3ccco3)C3CCCCC3)cc2c1	26.6	-	-	-	-
CC(C)CCN(C(=S)Nc1cccc(F)c1)C(C)c1cccs1 (configuration not stated)	-	-	-	10.5	-
CCC(CC)c1nnc(NC(=O)Cc2ccccc2[N+](=O)[O-])s1	-	-	-	-	-
COc1ccc(NC(=O)C2=C(C)Nc3nc(CCCO)nn3C2c2ccc(OC)c(OC)c2)cc1 (configuration not stated)	-	-	-	-	-
CCN(CC)CCNC(=O)c1ccc(NC(=O)c2ccccc2-c2ccc(C(F)(F)F)cc2)cc1	-	-9.5	-	-	-
SMILES	MrgX1 agonist	RGS4 act	RGS4 inh	MrgX1 PAM	MrgX1 antag
Nc1ccc(S(=O)(=O)N2CCCC2)cc1Cl	-	-	-	-	-
COc1ccc(-c2nc(-c3cccs3)c(-c3cccs3)[nH]2)cc1OC	-	-8	-	-	-
CCCNC(=O)c1ccc(Cn2cc(-c3ccc(OC)cc3)nc2C(C)N)cc1 (configuration not stated)	-	-	-	-	-
CN(Cc1cccc(Cl)c1)C(=O)C1CCC(=O)N(C2CC2)C1 (configuration not stated)	-	-	-	-	-
O=C(NCc1cccnc1)c1cc2nc(-c3ccc4c(c3)OCO4)cc(C(F)(F)F)n2n1	-	-	-	-	-
COc1ccc(/C=N/Nc2ncnc3sc(C)c(C)c23)cc1	-	-	-	12	-
O=C(Cc1cccs1)NCc1ccccc1Br	-	-	-	-	-
